Experimental data as given in ChEMBL document CHEMBL5724801, “EUbOPEN Chemogenomics Library - Multiplex” (2024).
“And” between values parts separate entries of the source, which are not always exact repeats. Equal values may be shown once.

Assays:
[1] = tested on: U2OS; assay: Multiplex assay against U2OS; assay type: toxicity, cell-based; conditions: human
Procedure, shortened: (§1)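 Cells were classed with CellPathfinder machine-learning gating, first as Hoechst high-intensity objects or normal cells, then (normal cells) as healthy, pyknosed or fragmented nuclei, and finally (pyknosed cells) as mitotic or apoptotic. Staining of live cells at seeding used Hoechst33342, BioTracker Green Microtubule Cytoskeleton Dye, MitoTracker Red and Annexin V Alexa Fluor 680, with imaging on a CQ1 microscope at 37°C and 5% CO2 after compound addition. Tubulin, mitochondrial-mass and membrane-permeability phenotypes are per cents of healthy-nucleus cells.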

[2] = tested on: HEK-293T; assay: Multiplex assay against HEK293T; assay type: toxicity, cell-based; conditions: human; procedure, shortened: as §1
[3] = 24 h, 1 µM, compound concentration 1 uM
[4] = 24 h, 10 µM, compound concentration 10 uM
[5] = 48 h, 1 µM, compound concentration 1 uM
[6] = 48 h, 10 µM, compound concentration 10 uM
[7] = 12 h, 1 µM, compound concentration 1 uM
[8] = 12 h, 10 µM, compound concentration 10 uM

SMILES: Cc1ccc(C(C)(O)c2nc3ccccc3s2)c(C)c1 (stereo not drawn)
- Total Cell Count [1, 3]: 327 and 159
- Population Apoptotic (%) [1, 4]: 88% and 75%
- Population Fragmented Nuclei (%) [1, 4]: 22% and 16%
- Population Healthy Nuclei (%) [1, 4]: 71% and 75%
- Population Hoechst High Intensity Objects (%) [1, 4]: 1% and 4%
- Population Membrane Permeable-Phenotype (%) [1, 4]: 5% and 3%
- Population Mitochondria Different-Phenotype (%) [1, 4]: 3% and 1%
- Population Mitotic Cells (%) [1, 4]: 11% and 25%
- Population Normal (%) [1, 4]: 98% and 95%
- Population Pyknosed Nuclei (%) [1, 4]: 6% and 7%
- Population Tubulin-Different-Phenotype (%) [1, 4]: 3%
- Total Cell Count [1, 4]: 272 and 113
- Population Apoptotic (%) [1, 5]: 88% and 94%
- Population Fragmented Nuclei (%) [1, 5]: 16% and 15%
- Population Healthy Nuclei (%) [1, 5]: 74% and 76%
- Population Hoechst High Intensity Objects (%) [1, 5]: 2% and 3%
- Population Membrane Permeable-Phenotype (%) [1, 5]: 5% and 6%
- Population Mitochondria Different-Phenotype (%) [1, 5]: 2% and 3%
- Population Mitotic Cells (%) [1, 5]: 11% and 5%
- Population Normal (%) [1, 5]: 97% and 96%
- Population Pyknosed Nuclei (%) [1, 5]: 9% and 8%
- Population Tubulin-Different-Phenotype (%) [1, 5]: 2% and 5%
- Total Cell Count [1, 5]: 442 and 215
- Population Apoptotic (%) [1, 6]: 96% and 85%
- Population Fragmented Nuclei (%) [1, 6]: 23% and 11%
- Population Healthy Nuclei (%) [1, 6]: 69% and 83%
- Population Hoechst High Intensity Objects (%) [1, 6]: 2% and 5%
- Population Membrane Permeable-Phenotype (%) [1, 6]: 6% and 5%
- Population Mitochondria Different-Phenotype (%) [1, 6]: 1%
- Population Normal (%) [1, 6]: 97% and 94%
- Population Pyknosed Nuclei (%) [1, 6]: 7% and 5%
- Population Tubulin-Different-Phenotype (%) [1, 6]: 4%
- Total Cell Count [1, 6]: 365 and 147
- Population Apoptotic (%) [2, 7]: 30% and 41%
- Population Healthy Nuclei (%) [2, 7]: 72% and 79%
- Population Hoechst High Intensity Objects (%) [2, 7]: 4% and 5%
- Population Membrane Permeable-Phenotype (%) [2, 7]: 1% and 0%
- Population Mitochondria Different-Phenotype (%) [2, 7]: 36% and 63%
- Population Mitotic Cells (%) [2, 7]: 70% and 58%
- Population Normal (%) [2, 7]: 95% and 94%
- Population Pyknosed Nuclei (%) [2, 7]: 8% and 16%
- Population Tubulin-Different-Phenotype (%) [2, 7]: 30% and 25%
- Total Cell Count [2, 7]: 483 and 308
- Population Apoptotic (%) [2, 8]: 56% and 36%
- Population Fragmented Nuclei (%) [2, 8]: 5% and 7%
- Population Healthy Nuclei (%) [2, 8]: 82% and 78%
- Population Hoechst High Intensity Objects (%) [2, 8]: 8% and 7%
- Population Membrane Permeable-Phenotype (%) [2, 8]: 0%
- Population Mitochondria Different-Phenotype (%) [2, 8]: 62% and 72%
- Population Mitotic Cells (%) [2, 8]: 43% and 63%
- Population Normal (%) [2, 8]: 91% and 92%
- Population Pyknosed Nuclei (%) [2, 8]: 12% and 13%
- Population Tubulin-Different-Phenotype (%) [2, 8]: 44% and 25%
- Total Cell Count [2, 8]: 412 and 318
- Population Apoptotic (%) [2, 3]: 26% and 32%
- Population Fragmented Nuclei (%) [2, 3]: 18% and 6%
- Population Healthy Nuclei (%) [2, 3]: 73% and 85%
- Population Hoechst High Intensity Objects (%) [2, 3]: 3%
- Population Membrane Permeable-Phenotype (%) [2, 3]: 1% and 0%
- Population Mitochondria Different-Phenotype (%) [2, 3]: 15% and 36%
- Population Mitotic Cells (%) [2, 3]: 73% and 67%
- Population Normal (%) [2, 3]: 96%
- Population Pyknosed Nuclei (%) [2, 3]: 8% and 7%
- Population Tubulin-Different-Phenotype (%) [2, 3]: 11% and 16%
- Total Cell Count [2, 3]: 645 and 447
- Population Apoptotic (%) [2, 4]: 28% and 36%
- Population Fragmented Nuclei (%) [2, 4]: 6% and 10%
- Population Healthy Nuclei (%) [2, 4]: 82% and 78%
- Population Hoechst High Intensity Objects (%) [2, 4]: 8% and 6%
- Population Membrane Permeable-Phenotype (%) [2, 4]: 0%
- Population Mitochondria Different-Phenotype (%) [2, 4]: 42% and 63%
- Population Mitotic Cells (%) [2, 4]: 71% and 63%
- Population Normal (%) [2, 4]: 91% and 93%
- Population Pyknosed Nuclei (%) [2, 4]: 11% and 10%
- Population Tubulin-Different-Phenotype (%) [2, 4]: 34% and 23%
- Total Cell Count [2, 4]: 487 and 379
- Population Apoptotic (%) [2, 5]: 17% and 34%
- Population Fragmented Nuclei (%) [2, 5]: 20% and 13%
- Population Healthy Nuclei (%) [2, 5]: 73% and 78%
- Population Hoechst High Intensity Objects (%) [2, 5]: 2% and 3%
- Population Membrane Permeable-Phenotype (%) [2, 5]: 1%
- Population Mitochondria Different-Phenotype (%) [2, 5]: 15% and 22%
- Population Mitotic Cells (%) [2, 5]: 82% and 65%
- Population Normal (%) [2, 5]: 97% and 96%
- Population Pyknosed Nuclei (%) [2, 5]: 5% and 8%
- Population Tubulin-Different-Phenotype (%) [2, 5]: 12% and 11%
- Total Cell Count [2, 5]: 964 and 621
- Population Apoptotic (%) [2, 6]: 33% and 50%
- Population Fragmented Nuclei (%) [2, 6]: 14% and 13%
- Population Healthy Nuclei (%) [2, 6]: 76% and 80%
- Population Hoechst High Intensity Objects (%) [2, 6]: 2% and 3%
- Population Membrane Permeable-Phenotype (%) [2, 6]: 0% and 1%
- Population Mitochondria Different-Phenotype (%) [2, 6]: 28% and 33%
- Population Mitotic Cells (%) [2, 6]: 66% and 50%
- Population Normal (%) [2, 6]: 97% and 96%
- Population Pyknosed Nuclei (%) [2, 6]: 9% and 5%
- Population Tubulin-Different-Phenotype (%) [2, 6]: 18% and 13%
- Total Cell Count [2, 6]: 713 and 508
